Laboratory results reported in ChEMBL document CHEMBL3526003, “Pharmacokinetics of the monohydroxy derivative of oxcarbazepine and its enantiomers after a single intravenous dose given as racemate compared with a single oral dose of oxcarbazepine” (Drug Metab Dispos, 2011).

Experiments:
[1] = Total plasma clearance in human treated with monohydroxy derivative of OXC at 200 mg, iv administered as single dose by high-performance liquid chromatography; assay type: ADME, organism-based
How it was run: (§1)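 Pilot study: single intravenous racemic MHD at 150, 200 or 250 mg, one subject per dose. Plasma was sampled to 72 h and analysed by HPLC. Total plasma clearance was computed as Dose/AUC, with AUC from the linear trapezoidal rule.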

[2] = Renal clearance in human treated with monohydroxy derivative of OXC at 250 mg, iv administered as infusion over 30 mins by high-performance liquid chromatography; assay type: ADME, organism-based, Kidney; settings: in vivo
How it was run: (§2)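 250 mg racemic MHD infused intravenously over 30 min to 12 healthy adults. Plasma was drawn at 0 to 30 min and up to 72 h, and urine was fractionated to 72 h. Enantioselective HPLC was used. Renal clearance was Ae/AUC; Vss was CL_T·MRT (AUMC/AUC). Urinary half-life came from log-linear slopes between 4–18 h and 40–64 h.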

[3] = Volume of distribution at steady state in human treated with monohydroxy derivative of OXC at 250 mg, iv administered as infusion over 30 mins by high-performance liquid chromatography; assay type: ADME, organism-based; settings: in vivo, read-out: Vdss; how it was run: as §2
[4] = AUC (0 to 72 hrs) in human treated with monohydroxy derivative of OXC at 200 mg, iv administered as single dose by high-performance liquid chromatography; assay type: ADME, organism-based; design: time < 72 hr, dose 200 mg, route intravenous; settings: plasma
How it was run: (§3)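 Pilot ascending-dose study: one healthy subject per level received 150, 200 or 250 mg racemic MHD intravenously as a single dose. Plasma was sampled to 72 h and assayed by non-enantioselective and enantioselective HPLC. AUC(0-72h) was computed by the linear trapezoidal method.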

[5] = Renal clearance in human treated with oxcarbazepine at 300 mg, po administered as one-film coated tablet by high-performance liquid chromatography; assay type: ADME, organism-based, Kidney; settings: in vivo
How it was run: (§4)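 300 mg oral tablet given to 12 healthy adults. Urine was collected in fractions up to 72 h and kept at 2–8 °C, then frozen at -20 °C. Analytes were measured by HPLC before and after β-glucuronidase hydrolysis (pH 6.7, 37 °C, about 15 h). Renal clearance was Ae/plasma AUC. Urinary terminal half-life came from log-linear slopes between 4–18 h and 40–64 h.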

[6] = Tmax in human treated with oxcarbazepine at 300 mg, po administered as one-film coated tablet by high-performance liquid chromatography; assay type: ADME, organism-based; settings: in vivo
How it was run: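 Healthy adults (6 male, 6 female) took a single dose under fasting conditions in an open randomized two-way crossover with at least one week washout. Heparinized plasma was sampled at 0, 1, 2, 3, 4, 6, 8, 10, 24, 32, 48, 56 and 72 h, and stored at -80 C. Analytes were measured by HPLC (UV 210 nm for MHD). Cmax and Tmax are the highest observed concentration and its time relative to dosing.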

[7] = AUC (0 to 72 hrs) in human treated with monohydroxy derivative of OXC at 250 mg, iv administered as single dose by high-performance liquid chromatography; assay type: ADME, organism-based; design: dose 250 mg, time < 72 hr, route intravenous; settings: plasma; how it was run: as §3
[8] = Apparent terminal half life in human plasma treated with monohydroxy derivative of OXC at 250 mg, iv administered as infusion over 30 mins by high-performance liquid chromatography; assay type: ADME, organism-based; settings: read-out: betat1/2(app) (converted)
How it was run: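 Healthy adult volunteers (6 male, 6 female), randomized two-way crossover with at least one week washout; single 250 mg racemic MHD infused i.v. over 30 min. Heparinized plasma sampled 0–30 min then 1–72 h after start of infusion, stored -80 C; enantiomers quantified by enantioselective HPLC.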

[9] = AUC (0 to 72 hrs) in human treated with monohydroxy derivative of OXC at 150 mg, iv administered as single dose by high-performance liquid chromatography; assay type: ADME, organism-based; design: dose 150 mg, time < 72 hr, route intravenous; settings: plasma; how it was run: as §3
[10] = Total plasma clearance in human treated with monohydroxy derivative of OXC at 250 mg, iv administered as single dose by high-performance liquid chromatography; assay type: ADME, organism-based; how it was run: as §1
[11] = Terminal half life in human urine treated with monohydroxy derivative of OXC at 250 mg, iv administered as infusion over 30 mins by high-performance liquid chromatography; assay type: ADME, organism-based; settings: read-out: beta t1/2 (converted); how it was run: as §2
[12] = Drug excretion in human urine assessed as total amount of drug eliminated treated with oxcarbazepine at 300 mg, po administered as one-film coated tablet by high-performance liquid chromatography; assay type: ADME, organism-based; settings: read-out: Ae; how it was run: as §4
[13] = Total plasma clearance in human treated with monohydroxy derivative of OXC at 150 mg, iv administered as single dose by high-performance liquid chromatography; assay type: ADME, organism-based; how it was run: as §1
[14] = Cmax in human treated with oxcarbazepine at 300 mg, po administered as one-film coated tablet by high-performance liquid chromatography; assay type: ADME, organism-based; design: dose 300 mg, route oral; settings: in vivo
How it was run: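 Healthy adults (6 male, 6 female), single 300 mg film-coated tablet by mouth, fasting, in a randomized two-way crossover with at least one week of washout. Venous heparinized blood was drawn at 0–72 h. Plasma was separated at 2200 g and stored at -80 °C. Non-enantioselective and enantioselective HPLC were used. Cmax/tmax were the observed peak; AUC was by linear trapezoidal rule.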

[15] = Apparent terminal half life in human plasma treated with oxcarbazepine at 300 mg, po administered as one-film coated tablet by high-performance liquid chromatography; assay type: ADME, organism-based; settings: read-out: betat1/2(app) (converted)
How it was run: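 Healthy adult volunteers (6 male, 6 female), randomized two-way crossover with at least one week washout; single oral 300 mg film-coated oxcarbazepine tablet, fasting. Heparinized plasma sampled 0–72 h post dose, stored -80 C; MHD enantiomers quantified by enantioselective HPLC.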

[16] = Terminal half life in human urine treated with oxcarbazepine at 300 mg, po administered as one-film coated tablet by high-performance liquid chromatography; assay type: ADME, organism-based; settings: read-out: beta t1/2 (converted); how it was run: as §4
[17] = Cmax in human treated with monohydroxy derivative of OXC at 250 mg, iv administered as infusion over 30 mins by high-performance liquid chromatography; assay type: ADME, organism-based; design: dose 250 mg, route intravenous; settings: in vivo
How it was run: (§5)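 Healthy adults (6 male, 6 female) in an open randomized two-way crossover with at least one week washout. Venous heparinized plasma was sampled at 0, 5, 10, 15, 20, 25 and 30 min and at 1-72 h after the start of infusion, and stored at -80 C. Analytes were measured by non-enantioselective and enantioselective HPLC. Tmax is the observed time of peak concentration, reported as a median.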

[18] = Tmax in human treated with monohydroxy derivative of OXC at 250 mg, iv administered as infusion over 30 mins by high-performance liquid chromatography; assay type: ADME, organism-based; settings: in vivo; how it was run: as §5

Row | Compound | clearance [1] | CL renal at 0.5 h [2] | Vd [3] | AUC(0-t) at 72 h [4] | CL renal [5] | Tmax [6] | AUC(0-t) at 72 h [7] | half-life [8] | AUC(0-t) at 72 h [9] | clearance [10] | half-life [11] | dose excreted [12] | clearance [13] | Cmax [14] | half-life [15] | half-life [16] | Cmax [17] | Tmax [18]
1 | NC(=O)N1c2ccccc2C[C@@H](O)c2ccccc21 | 111 mL/min | 15 mL/min | 54.7 L | 59.1 µM·h | 16.7 mL/min | 3.5 h | 132 µM·h | 540 min | 55.7 µM·h | 62.2 mL/min | 540 min | 4.85% | 88.3 mL/min | 3000 nM | 948 min | 420 min |  | 
2 | NC(=O)N1c2ccccc2[C@@H](O)[C@H](O)c2ccccc21 |  |  |  |  |  | 24 h |  |  |  |  |  | 2.7% |  | 200 nM |  |  | 240 nM | 8 h
3 | NC(=O)N1c2ccccc2C[C@@H](O[C@@H]2O[C@H](C(=O)O)[C@@H](O)[C@H](O)[C@H]2O)c2ccccc21 |  |  |  |  |  |  |  |  |  |  | 852 min | 5.62% |  |  |  | 618 min |  | 
